Only some compounds are listed: those with a hit (about 2.7% of all), similar ones and a draw of the others.
MsrA act = bovine methionine sulfoxide reductase A activation. activation, % at 10.6 µM. purified bovine MsrA, absorbance read-out. actives 0.3% (n = 360,000). AID 602163; in the data active = activation above about 7.5%
ASAP1 GAP inh = inhibitors of human ASAP1 ArfGAP activity; actives 0.19% (n = 360,000); ASAP1-stimulated ARF1 GTP hydrolysis, GDP FP detection; AID 624377; inhibition, % at 16.5 µM; in the data active = inhibition above about 25%
Target sequence (Q9ULH1 325-724 limits assumed): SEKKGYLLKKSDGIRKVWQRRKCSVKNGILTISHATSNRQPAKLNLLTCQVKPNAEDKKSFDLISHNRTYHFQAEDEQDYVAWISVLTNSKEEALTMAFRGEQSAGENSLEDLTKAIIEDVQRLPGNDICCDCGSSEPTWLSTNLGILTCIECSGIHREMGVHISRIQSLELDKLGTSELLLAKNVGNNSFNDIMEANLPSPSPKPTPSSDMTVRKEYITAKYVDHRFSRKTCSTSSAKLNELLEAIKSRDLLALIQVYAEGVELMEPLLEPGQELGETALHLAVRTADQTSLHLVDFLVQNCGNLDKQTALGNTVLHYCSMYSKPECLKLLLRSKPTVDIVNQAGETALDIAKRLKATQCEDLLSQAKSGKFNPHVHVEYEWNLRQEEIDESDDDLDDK
ARFGAP1 inh = inhibits rat ARF GTPase activating protein 1; Q62848; inhibition, % at 16.5 µM; actives 0.26% (n = 360,000); Arfgap1-stimulated ARF1 GTP hydrolysis, GDP FP detection;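 active = inhibition above a per-plate limit, mean inhibition of low control wells plus 3 SD, cut at about 25% in these data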
Target sequence (Q62848 1-136 limits assumed): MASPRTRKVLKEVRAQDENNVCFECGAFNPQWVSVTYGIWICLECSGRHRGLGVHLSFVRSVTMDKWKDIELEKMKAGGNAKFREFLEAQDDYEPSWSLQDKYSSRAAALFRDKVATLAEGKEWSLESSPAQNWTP
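Assay system: purified rat His6-Arfgap1 residues 1-136 (GAP domain); Reagent: human Δ17 ARF1 bound to GTP; Dosing: 16.5 µM single point, 1.26% DMSO; Times: GTP hydrolysis reaction 2 h at 25 °C; Signal: FP, GDP Alexa 633 tracer displaced from anti-GDP antibody, 620/688 nm; Measure: % inhibition from polarization.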
MsrA inhibitor = inhibitors of bovine MsrA. purified bovine MsrA, absorbance read-out. inhibition, % at 15.5 µM. AID 651718. actives 0.75% (n = 360,000); in the data active = inhibition above about 4.5%
sPLA2-III inh = Inhibits HGIII-sPLA2 liposome hydrolysis, primary screen | Q9NZ20 | QFRET BODIPY PC-A2 liposome hydrolysis, fluorescence | inhibition, % at 12.2 µM | actives 0.56% (n = 370,000) | AID 743126;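 active = inhibition above mean plus 3 SD of compounds lying within the high and low control bounds, cut at about 19% in these data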
Rev-erbA mod = Rev-erb alpha (human) modulation; activity, % at 10 µM; Rev-erbα–FITC-DNA binding, fluorescence polarization, 90 min; actives 0.79% (n = 370,000); P20393; AID 1259318;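 active = activity above about 14%, limit read from the data; passing the limit was not always enough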
MsrA act confirm = confirmation of bovine methionine sulfoxide reductase A activators | AID 602270 | activation, % at 10.6 µM | purified bovine MsrA, absorbance read-out | shares compounds with MsrA act | actives 12% (n = 1,000); in the data active = activation above about 4%;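 also: enzyme coupled to thioredoxin and thioredoxin reductase with NADPH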
Hits are given with their value.

What do the screens show for `CCOc1ccccc1NC(=O)Cn1cnc2c(nnn2-c2cccc(OC)c2)c1=O`?
MsrA act: inactive; ASAP1 GAP inh: inactive; ARFGAP1 inh: inactive; MsrA inhibitor: inactive; sPLA2-III inh: inactive; Rev-erbA mod: inactive

What do the screens show for `O=C(CSc1nnc(Cc2ccccc2)o1)NCCN1C(=O)CSC1=O`?
MsrA act: 19; ASAP1 GAP inh: inactive; ARFGAP1 inh: inactive; MsrA inhibitor: inactive; sPLA2-III inh: inactive; Rev-erbA mod: inactive; MsrA act confirm: inactive

How did Cc1ccc(-n2[nH]c(C)c(C=Nc3ccc4[nH]c(=O)[nH]c4c3)c2=O)cc1 do in these assays?
MsrA act: 7.8; ASAP1 GAP inh: inactive; ARFGAP1 inh: inactive; MsrA inhibitor: inactive; sPLA2-III inh: inactive; Rev-erbA mod: inactive; MsrA act confirm: inactive

How did CCOC(=O)Cn1cc(-c2ccccc2)nn1 do in these assays?
MsrA act: 8.3; ASAP1 GAP inh: inactive; ARFGAP1 inh: inactive; MsrA inhibitor: inactive; sPLA2-III inh: inactive; Rev-erbA mod: inactive; MsrA act confirm: inactive

What do the screens show for `O=C1CCC2(CCC(c3ccccc3)CC2)N1CCO` (centres undefined)?
sPLA2-III inh: inactive; Rev-erbA mod: inactive

How did O=C(NCCO)c1cccc(Nc2nc(-c3ccccc3)c3cc(Cl)ccc3n2)c1 do in these assays?
MsrA act: 17; ASAP1 GAP inh: inactive; ARFGAP1 inh: inactive; MsrA inhibitor: inactive; sPLA2-III inh: inactive; Rev-erbA mod: inactive; MsrA act confirm: inactive

What do the screens show for `CN(C)c1nc(NCc2ccccc2)nc(SCC(=O)Nc2ccccc2Cl)n1`?
MsrA act: inactive; ASAP1 GAP inh: inactive; ARFGAP1 inh: inactive; MsrA inhibitor: inactive; sPLA2-III inh: inactive; Rev-erbA mod: inactive

Results for Cc1cccc(OCC(C)CN2CCC(C(O)(c3ccccc3)c3ccccc3)CC2)c1 (centres undefined) ?
sPLA2-III inh: inactive; Rev-erbA mod: inactive

What do the screens show for `CCc1cc2c(nc1CC)CCCN2S(=O)(=O)c1ccccc1`?
ASAP1 GAP inh: inactive; ARFGAP1 inh: inactive; MsrA inhibitor: inactive; sPLA2-III inh: inactive; Rev-erbA mod: inactive

How did CC[C@@H](CCC(=O)N(c1ccccc1)c1ccccc1)c1ccc(C)cc1 do in these assays?
sPLA2-III inh: inactive; Rev-erbA mod: inactive

What do the screens show for `Oc1cccc(/C=N/n2c(C3CCCCC3)n[nH]c2=S)c1`?
MsrA act: inactive; ASAP1 GAP inh: inactive; ARFGAP1 inh: inactive; MsrA inhibitor: inactive; sPLA2-III inh: inactive; Rev-erbA mod: inactive

What do the screens show for `O=C1CCC[C@H]2C[C@H](NCc3ccccc3Cl)CC[C@]23CCCN13`?
sPLA2-III inh: inactive; Rev-erbA mod: inactive

What do the screens show for `O=C(CSc1nnc(-c2cccnc2)n1Cc1ccco1)Nc1ccc(F)cc1Cl`?
sPLA2-III inh: inactive; Rev-erbA mod: inactive

What do the screens show for `Cc1ccc2[nH]c(=O)c3cc(C(=O)NCCC(C)C)sc3c2c1`?
MsrA act: inactive; ASAP1 GAP inh: inactive; ARFGAP1 inh: inactive; MsrA inhibitor: inactive; sPLA2-III inh: inactive; Rev-erbA mod: inactive

Results for Cc1cccc(C)c1OCCOC(=O)c1n[nH]c2ccccc12 ?
MsrA act: inactive; ASAP1 GAP inh: inactive; ARFGAP1 inh: inactive; MsrA inhibitor: inactive; sPLA2-III inh: inactive; Rev-erbA mod: inactive

Results for COc1ccc(/C=N/NC(=O)c2cccnc2)cc1CN1CCc2cc(OC)c(OC)cc2C1C (centres undefined) ?
MsrA act: 16; ASAP1 GAP inh: inactive; ARFGAP1 inh: inactive; MsrA inhibitor: inactive; sPLA2-III inh: inactive; Rev-erbA mod: inactive; MsrA act confirm: inactive

What do the screens show for `O=C(Nc1ccc(Cl)cc1)Nc1ccccn1`?
MsrA act: 8.4; ASAP1 GAP inh: inactive; ARFGAP1 inh: inactive; MsrA inhibitor: inactive; sPLA2-III inh: inactive; Rev-erbA mod: inactive; MsrA act confirm: inactive

How did C[C@@H]1C[C@H]2[C@@H](Cc3ccccc3)C(=O)N3[C@H](c4ccccc4)[C@H](C)C[C@H]3[C@@H](Cc3ccccc3)C(=O)N2[C@@H]1c1ccccc1 do in these assays?
sPLA2-III inh: inactive; Rev-erbA mod: inactive

What do the screens show for `Cc1c2cnn(CC(=O)NCc3ccccn3)c(=O)c2c(C)n1Cc1ccccc1`?
MsrA act: 11; ASAP1 GAP inh: inactive; ARFGAP1 inh: inactive; MsrA inhibitor: inactive; sPLA2-III inh: inactive; Rev-erbA mod: inactive; MsrA act confirm: inactive

Results for CCOC(=O)c1nn(-c2ccc(C)cc2)c(=O)c2c(N)scc12 ?
MsrA act: 8.6; ASAP1 GAP inh: inactive; ARFGAP1 inh: inactive; MsrA inhibitor: inactive; sPLA2-III inh: inactive; Rev-erbA mod: inactive; MsrA act confirm: inactive

What do the screens show for `Clc1ccccc1N=Nc1ccccn1`?
MsrA act: 34; ASAP1 GAP inh: inactive; ARFGAP1 inh: inactive; MsrA inhibitor: inactive; sPLA2-III inh: inactive; Rev-erbA mod: inactive; MsrA act confirm: inactive

Results for CS(=O)(=O)N1c2ccccc2C[C@H]1Cc1cc2ccccc2o1 ?
sPLA2-III inh: inactive; Rev-erbA mod: inactive

How did COc1cccc2sc(Nc3nnc(-c4ccccc4Cl)o3)nc12 do in these assays?
MsrA act: inactive; ASAP1 GAP inh: inactive; ARFGAP1 inh: inactive; MsrA inhibitor: inactive; sPLA2-III inh: inactive; Rev-erbA mod: inactive

How did COc1cc(NC(=O)c2cccs2)c(C(=O)OCC(=O)NC(=O)NCc2ccccc2)cc1OC do in these assays?
MsrA act: 7.9; ASAP1 GAP inh: inactive; ARFGAP1 inh: inactive; MsrA inhibitor: inactive; sPLA2-III inh: inactive; Rev-erbA mod: inactive; MsrA act confirm: inactive

What do the screens show for `COc1cc(OC)c(CN2CCCCCCC2)cc1Br`?
MsrA act: 12.1; ASAP1 GAP inh: inactive; ARFGAP1 inh: inactive; MsrA inhibitor: inactive; sPLA2-III inh: inactive; Rev-erbA mod: inactive; MsrA act confirm: inactive

What do the screens show for `CN(CCO)c1cccc2c1S(=O)(=O)N(Cc1cn(Cc3ccccc3C(F)(F)F)nn1)Cc1ccccc1O2`?
sPLA2-III inh: inactive; Rev-erbA mod: inactive

How did COC(=O)[C@]12C[C@H](CC(=O)NCC34CC5CC(CC(C5)C3)C4)C(=O)N(Cc3ccco3)C1=C[C@H](C1CCCC1)O[C@@H]2C do in these assays?
sPLA2-III inh: inactive; Rev-erbA mod: inactive

How did Cc1ccc(C2CCC3(CCC(=O)N3CCO)CC2)cc1 (centres undefined) do in these assays?
sPLA2-III inh: inactive; Rev-erbA mod: inactive

What do the screens show for `CCc1noc(C)c1C(=O)Nc1nc2c(F)cc(F)cc2s1`?
MsrA act: inactive; ASAP1 GAP inh: inactive; ARFGAP1 inh: inactive; MsrA inhibitor: inactive; sPLA2-III inh: inactive; Rev-erbA mod: inactive

How did CCCCCCCCN1C(=O)[C@@H](CC(=O)N2CCN(C(=O)OCC)CC2)C[C@@]2(C(=O)OC)C1=C[C@H](COCc1ccccc1)O[C@@H]2C do in these assays?
sPLA2-III inh: inactive; Rev-erbA mod: inactive

Results for COc1ccccc1NC(=O)c1ccccc1Nc1ccccc1 ?
MsrA act: 10; ASAP1 GAP inh: inactive; ARFGAP1 inh: inactive; MsrA inhibitor: inactive; sPLA2-III inh: inactive; Rev-erbA mod: inactive; MsrA act confirm: inactive
